Measurements: ChEMBL document CHEMBL5356993, “Novel pyrazolo[3,4-d]pyrimidine derivatives: design, synthesis, anticancer evaluation, VEGFR-2 inhibition, and antiangiogenic activity” (RSC Med Chem, 2023)

What was measured:
Type in all cases: functional
Settings in all cases: read-out: GI
OVCAR-5 = assay: Antiproliferative activity against human OVCAR-5 cells assessed as cell growth inhibition at 10 uM incubated for 48 hrs by SRB assay relative to control
Method in brief: (§1)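 Cells plated in 96-well plates at […] cells/well and preincubated 24 h at 37 °C, 5% CO2. Time-zero plates were TCA-fixed. Compound was diluted in medium with 50 µg/mL gentamicin and cells exposed for 48 h. Adherent cells fixed with 10% final TCA; suspension cells with 16% final TCA. Plates stained with 0.4% SRB in 1% acetic acid, dye solubilized in 10 mM Trizma, absorbance read at 515 nm. Percent growth calculated against time-zero and control.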

NCI-H322M = assay: Antiproliferative activity against human NCI-H322M cells assessed as cell growth inhibition at 10 uM incubated for 48 hrs by SRB assay relative to control
NCI-H460 = assay: Antiproliferative activity against human NCI-H460 cells assessed as cell growth inhibition at 10 uM incubated for 48 hrs by SRB assay relative to control
KM12 = assay: Antiproliferative activity against human KM12 cells assessed as cell growth inhibition at 10 uM incubated for 48 hrs by SRB assay relative to control; method in brief: as §1
SW-620 = assay: Antiproliferative activity against human SW620 cells assessed as cell growth inhibition at 10 uM incubated for 48 hrs by SRB assay relative to control
Method in brief: (§2)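 Cells pre-incubated 24 h at 37°C, 5% CO2, then exposed to compound (DMSO stock diluted in medium with 50 µg/mL gentamicin) for 48 h. Adherent cells fixed with cold TCA (final 10%, 60 min, 4°C); suspension cells fixed with 16% TCA final. Stained with 0.4% SRB in 1% acetic acid for 10 min, dye solubilized in 10 mM Trizma base, absorbance read at 515 nm. Growth calculated against time-zero and untreated control plates.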

SF-539 = assay: Antiproliferative activity against human SF-539 cells assessed as cell growth inhibition at 10 uM incubated for 48 hrs by SRB assay relative to control; method in brief: as §1
U-251 = assay: Antiproliferative activity against human U-251 cells assessed as cell growth inhibition at 10 uM incubated for 48 hrs by SRB assay relative to control; method in brief: as §2
MDA-MB-435 = assay: Antiproliferative activity against human MDA-MB-435 cells assessed as cell growth inhibition at 10 uM incubated for 48 hrs by SRB assay relative to control
SK-MEL-2 = assay: Antiproliferative activity against human SK-MEL-2 cells assessed as cell growth inhibition at 10 uM incubated for 48 hrs by SRB assay relative to control; method in brief: as §1
SK-MEL-5 = assay: Antiproliferative activity against human SK-MEL-5 cells assessed as cell growth inhibition at 10 uM incubated for 48 hrs by SRB assay relative to control; method in brief: as §1
UACC-257 = assay: Antiproliferative activity against human UACC-257 cells assessed as cell growth inhibition at 10 uM incubated for 48 hrs by SRB assay relative to control; method in brief: as §2
OVCAR-8 = assay: Antiproliferative activity against human OVCAR-8 cells assessed as cell growth inhibition at 10 uM incubated for 48 hrs by SRB assay relative to control
NCI/ADR-RES = assay: Antiproliferative activity against human NCI-ADR-RES cells assessed as cell growth inhibition at 10 uM incubated for 48 hrs by SRB assay relative to control
SK-OV-3 = assay: Antiproliferative activity against human SK-OV-3 cells assessed as cell growth inhibition at 10 uM incubated for 48 hrs by SRB assay relative to control; method in brief: as §1
RXF 393 = assay: Antiproliferative activity against human RXF 393 cells assessed as cell growth inhibition at 10 uM incubated for 48 hrs by SRB assay relative to control; method in brief: as §1
TK-10 = assay: Antiproliferative activity against human TK-10 cells assessed as cell growth inhibition at 10 uM incubated for 48 hrs by SRB assay relative to control; method in brief: as §2
BT-549 = assay: Antiproliferative activity against human BT-549 cells assessed as cell growth inhibition at 10 uM incubated for 48 hrs by SRB assay relative to control
T47D = assay: Antiproliferative activity against human T47D cells assessed as cell growth inhibition at 10 uM incubated for 48 hrs by SRB assay relative to control; method in brief: as §2
NCI-H23 = assay: Antiproliferative activity against human NCI-H23 cells assessed as cell growth inhibition at 10 uM incubated for 48 hrs by SRB assay relative to control
NCI-H226 = assay: Antiproliferative activity against human NCI-H226 cells assessed as cell growth inhibition at 10 uM incubated for 48 hrs by SRB assay relative to control; method in brief: as §1
HOP-92 = assay: Antiproliferative activity against human HOP-92 cells assessed as cell growth inhibition at 10 uM incubated for 48 hrs by SRB assay relative to control; method in brief: as §1
EKVX = assay: Antiproliferative activity against human EKVX cells assessed as cell growth inhibition at 10 uM incubated for 48 hrs by SRB assay relative to control
A549 = assay: Antiproliferative activity against human A549 cells assessed as cell growth inhibition at 10 uM incubated for 48 hrs by SRB assay relative to control
RPMI-8226 = assay: Antiproliferative activity against human RPMI-8226 cells assessed as cell growth inhibition at 10 uM incubated for 48 hrs by SRB assay relative to control
K562 = assay: Antiproliferative activity against human K562 cells assessed as cell growth inhibition at 10 uM incubated for 48 hrs by SRB assay relative to control

Compound | inhibition of growth at 10 µM (OVCAR-5) | inhibition of growth at 10 µM (NCI-H322M) | inhibition of growth at 10 µM (NCI-H460) | inhibition of growth at 10 µM (KM12) | inhibition of growth at 10 µM (SW-620) | inhibition of growth at 10 µM (SF-539) | inhibition of growth at 10 µM (U-251) | inhibition of growth at 10 µM (MDA-MB-435) | inhibition of growth at 10 µM (SK-MEL-2) | inhibition of growth at 10 µM (SK-MEL-5) | inhibition of growth at 10 µM (UACC-257) | inhibition of growth at 10 µM (OVCAR-8) | inhibition of growth at 10 µM (NCI/ADR-RES) | inhibition of growth at 10 µM (SK-OV-3) | inhibition of growth at 10 µM (RXF 393) | inhibition of growth at 10 µM (TK-10) | inhibition of growth at 10 µM (BT-549) | inhibition of growth at 10 µM (T47D) | inhibition of growth at 10 µM (NCI-H23) | inhibition of growth at 10 µM (NCI-H226) | further results
Cc1nc2c(cnn2-c2ccccc2)c(=O)n1-c1ccc(N)cc1 | < 15% | < 15% | 16.8% | < 15% | < 15% | 19.4% | < 15% | 22.9% | 17.8% | 66.8% | 34.3% | < 15% | < 15% | < 15% | < 15% | 21.8% | 31.2% | 64.9% | 40.1% | 18% | inhibition of growth at 10 µM (HOP-92): < 15%; inhibition of growth at 10 µM (EKVX): 63.3%; inhibition of growth at 10 µM (A549): < 15%; inhibition of growth at 10 µM (RPMI-8226): 48.2%; inhibition of growth at 10 µM (K562): 52.1%
CC(=O)Nc1ccc(-n2c(C)nc3c(cnn3-c3ccccc3)c2=O)cc1 | < 15% | < 15% | < 15% | < 15% | < 15% | 18.9% | < 15% | 21.1% | 24.3% | 77.4% | 41.7% | 20% | < 15% | < 15% | < 15% | 20.4% | 48% | < 15% | 31.7% | 33.5% | inhibition of growth at 10 µM (HOP-92): 17%; inhibition of growth at 10 µM (EKVX): 66.8%; inhibition of growth at 10 µM (A549): < 15%; inhibition of growth at 10 µM (RPMI-8226): 47.5%; inhibition of growth at 10 µM (K562): 55.4%
COc1ccc(/C=C/C(=O)c2ccc(-n3c(C)nc4c(cnn4-c4ccccc4)c3=O)cc2)cc1 | < 15% | < 15% | < 15% | 68.4% | 24.9% | 22.4% | 25.9% | 88.8% | 29.4% | 72.3% | 25.4% | 16.6% | 37.6% | < 15% | 15.6% | < 15% | 55% | 65.3% | 27.6% | 29.4% | inhibition of growth at 10 µM (HOP-92): < 15%; inhibition of growth at 10 µM (EKVX): 57.1%; inhibition of growth at 10 µM (A549): < 15%; inhibition of growth at 10 µM (RPMI-8226): > 100%; inhibition of growth at 10 µM (K562): 87.6%
Cc1nc2c(cnn2-c2ccccc2)c(=O)n1-c1ccc(N2C(=O)C=CC2=O)cc1 | < 15% | < 15% | < 15% | < 15% | < 15% | < 15% | < 15% | < 15% | < 15% | < 15% | < 15% | < 15% | < 15% | < 15% | < 15% | < 15% | < 15% | < 15% | < 15% | < 15% | inhibition of growth at 10 µM (HOP-92): < 15%; inhibition of growth at 10 µM (EKVX): < 15%; inhibition of growth at 10 µM (A549): < 15%; inhibition of growth at 10 µM (RPMI-8226): < 15%; inhibition of growth at 10 µM (K562): < 15%
Cc1nc2c(cnn2-c2ccccc2)c(=O)n1-c1ccc(N2C(=O)c3ccccc3C2=O)cc1 | < 15% | < 15% | < 15% | < 15% | < 15% | < 15% | < 15% | < 15% | < 15% | < 15% | < 15% | < 15% | < 15% | < 15% | < 15% | < 15% | < 15% | < 15% | < 15% | < 15% | inhibition of growth at 10 µM (HOP-92): < 15%; inhibition of growth at 10 µM (EKVX): < 15%; inhibition of growth at 10 µM (A549): < 15%; inhibition of growth at 10 µM (RPMI-8226): < 15%; inhibition of growth at 10 µM (K562): < 15%
